Drawing on ChEMBL document CHEMBL4145481, “Synthesis and biological evaluation of novel bavachinin analogs as anticancer agents” (Eur J Med Chem, 2018), this text covers inhibition of growth and IC50 for 27 molecules.

For assay [1], the system named is HCT-116. Kind of assay: Cytotoxicity against human HCT116 cells assessed as growth inhibition at 50 uM after 48 hrs by SRB assay relative to control. It is filed as functional. The note with it: HCT-116, 48 h, read-out: GI. The gist of the method: (§1)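 SRB growth-inhibition run in RPMI-1640/10% FBS at 37°C, 5% CO₂. Cell lines were seeded (PC-3 7000, MCF-7 8000, A549 7500, HCT-116 7000/well) and attached 24 h. The treatment series included 50 μM, with 48 h exposure. Cells were cold-TCA fixed and stained with 0.4% SRB. Dye was solubilized in 10 mM Tris pH 10.4 and read at 540 nm against untreated control.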
(Sulforhodamine B stains cellular protein and so reports cell mass.)

The subject of assay [2] is PC-3. Kind of assay: Cytotoxicity against human PC3 cells assessed as growth inhibition at 50 uM after 48 hrs by SRB assay relative to control. It is filed as functional. The note with it: PC-3, 48 h, read-out: GI. In a few lines: as §1
Assay [3] concerns MCF7. Kind of assay: Cytotoxicity against human MCF7 cells assessed as growth inhibition at 50 uM after 48 hrs by SRB assay relative to control. To be noted: MCF7, 48 h, read-out: GI. It is filed as functional. The gist of the method:
as §1

Assay [4] relates to A549. The assay is described as follows: Cytotoxicity against human A549 cells assessed as growth inhibition at 50 uM after 48 hrs by SRB assay relative to control. The note with it: A549, 48 h, read-out: GI. It is filed as functional. The gist of the method:
as §1

In assay [5] the test system is MCF7. Kind of assay: Cytotoxicity against human MCF7 cells assessed as growth inhibition after 48 hrs by SRB assay. It is filed as functional, cell-based. The note with it: MCF7, 48 h. The gist of the method:
(§2)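 Cells were grown in RPMI-1640 with 10% FBS and penicillin/streptomycin at 37°C, 5% CO₂. Seeding was PC-3 7000, MCF-7 8000, A549 7500 and HCT-116 7000 cells/well, with 24 h attachment. Cells were exposed to 1, 5, 10, 30 and 50 μM for 48 h, with a 5-fluorouracil reference. Cells were TCA-fixed (1 h, 4°C) and stained with 0.4% SRB. Bound dye was dissolved in 10 mM Tris pH 10.4 and read at 540 nm. IC50 came from the concentration-response.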

The subject of assay [6] is PC-3. Kind of assay: Cytotoxicity against human PC3 cells assessed as growth inhibition after 48 hrs by SRB assay. It is filed as functional, cell-based. The note with it: PC-3, 48 h. In a few lines: as §2
Assay [7] concerns A549. Kind of assay: Cytotoxicity against human A549 cells assessed as growth inhibition after 48 hrs by SRB assay. It is filed as functional, cell-based. To be noted: A549, 48 h. In a few lines:
as §2

The subject of assay [8] is HCT-116. Kind of assay: Cytotoxicity against human HCT116 cells assessed as growth inhibition after 48 hrs by SRB assay. It is filed as functional, cell-based. To be noted: HCT-116, 48 h. In a few lines: as §2

For the molecule `CCCCOc1ccc([C@@H]2CC(=O)c3cc(CC=C(C)C)c(OC)cc3O2)cc1`, the inhibition of growth at 50 µM came out at 60% in the assay with HCT-116 [1], 48% in the assay with PC-3 [2], 57% in the assay on MCF7 [3] and 37% in the assay with A549 [4].

In the case of `COc1ccc([C@@H]2C/C(=N/O)c3cc(CC=C(C)C)c(OC)cc3O2)cc1`, the inhibition of growth at 50 µM in the assay on HCT-116 [1] came out at 47%; in the assay with PC-3 [2] it was 45%; in the assay with MCF7 [3], 63%; with A549 [4], 66%.

For `COc1ccc([C@@H]2C/C(=N/OCc3cn(-c4ccccc4CO)nn3)c3cc(CC=C(C)C)c(OC)cc3O2)cc1`, the inhibition of growth at 50 µM in the assay with HCT-116 [1], in the assay on PC-3 [2], in the assay on MCF7 [3] and in the assay on A549 [4] was 100% throughout. For the same molecule, the IC50 in the assay with MCF7 [5] was 23.4 µM; with PC-3 [6], 26.6 µM; with A549 [7] it was 30.7 µM; in the assay on HCT-116 [8], 29.9 µM.

Consider `COc1cc(O)c(C(=O)/C=C/c2ccc(O)cc2)cc1CC=C(C)C`, for which the inhibition of growth at 50 µM stood at 63% in the assay with HCT-116 [1], 44% in the assay with PC-3 [2], 73% in the assay with MCF7 [3] and 68% with A549 [4].

For the molecule `CCCOc1ccc([C@@H]2CC(=O)c3cc(CC=C(C)C)c(OC)cc3O2)cc1`, the inhibition of growth at 50 µM was found to be 63% in the assay with HCT-116 [1], 54% with PC-3 [2], 60% in the assay with MCF7 [3] and 43% in the assay on A549 [4].

Consider `COc1ccc([C@@H]2CC(=O)c3cc(CC=C(C)C)c(OC)cc3O2)cc1`, for which the inhibition of growth at 50 µM in the assay on HCT-116 [1] is 68%; in the assay on PC-3 [2], 58%; in the assay with MCF7 [3] it was 65%; in the assay on A549 [4], 45%.

In the case of `COc1cc2c(cc1CC1OC1(C)C)C(=O)C[C@@H](c1ccc(O)cc1)O2` (stereo partly drawn), the inhibition of growth at 50 µM turned out to be 97% in the assay with HCT-116 [1], 92% in the assay on PC-3 [2], 98% in the assay on MCF7 [3] and 79% in the assay with A549 [4]. Further, the IC50 in the assay with MCF7 [5] turned out to be 30.9 µM; in the assay on PC-3 [6], 27.4 µM; in the assay with A549 [7], 29.8 µM; in the assay on HCT-116 [8], 29 µM.

As for `C#CCOc1ccc([C@@H]2CC(=O)c3cc(CC=C(C)C)c(OC)cc3O2)cc1`, the inhibition of growth at 50 µM is 75% in the assay with HCT-116 [1], 52% with PC-3 [2], 68% in the assay with MCF7 [3] and 53% in the assay on A549 [4].

With `COc1cc2c(cc1CCC(C)C)C(=O)C[C@@H](c1ccc(O)cc1)O2`, the inhibition of growth at 50 µM came out at 77% in the assay with HCT-116 [1], 78% in the assay with PC-3 [2], 81% in the assay on MCF7 [3] and 75% in the assay on A549 [4]. For the same molecule, the IC50 with MCF7 [5] is 34.5 µM; in the assay on PC-3 [6] it was 36.3 µM; in the assay with A549 [7], 30.5 µM; in the assay on HCT-116 [8], 34.3 µM.

Take `COc1ccc([C@@H]2C/C(=N/OCc3cn(-c4cccnc4Cl)nn3)c3cc(CC=C(C)C)c(OC)cc3O2)cc1`: the inhibition of growth at 50 µM with HCT-116 [1] worked out at 47%; in the assay on PC-3 [2], 44%; in the assay with MCF7 [3], 35%; in the assay on A549 [4], 58%.

Regarding `COc1ccc([C@@H]2C/C(=N/OCc3cn(-c4ccc(Cl)cc4C)nn3)c3cc(CC=C(C)C)c(OC)cc3O2)cc1`, the inhibition of growth at 50 µM in the assay with HCT-116 [1] was 20%; in the assay on PC-3 [2], 49%; with MCF7 [3], 37%; with A549 [4], 35%.

In the case of `COc1cc2c(cc1CC=C(C)C)C(=O)C[C@@H](c1ccc(Oc3ccc(F)cc3)cc1)O2`, the inhibition of growth at 50 µM turned out to be 29% with HCT-116 [1], 19% in the assay on PC-3 [2], 37% in the assay on MCF7 [3] and 27% with A549 [4].

With `COc1ccc([C@@H]2C/C(=N/OCc3cn(-c4ccc(C(=O)c5ccccc5)cc4)nn3)c3cc(CC=C(C)C)c(OC)cc3O2)cc1`, the inhibition of growth at 50 µM is 52% in the assay on HCT-116 [1], 40% in the assay on PC-3 [2], 41% in the assay with MCF7 [3] and 34% with A549 [4].

Turning to `CCOc1ccc([C@@H]2CC(=O)c3cc(CC=C(C)C)c(OC)cc3O2)cc1`, the inhibition of growth at 50 µM with HCT-116 [1] was 65%; with PC-3 [2], 60%; with MCF7 [3], 57%; in the assay on A549 [4], 37%.

On to `COc1ccc([C@@H]2C/C(=N/OCc3cn(-c4ccc(NC(=O)c5ccccc5)cc4)nn3)c3cc(CC=C(C)C)c(OC)cc3O2)cc1`, for which the inhibition of growth at 50 µM amounted to 8% in the assay with HCT-116 [1], 22% in the assay with PC-3 [2], 4% in the assay with MCF7 [3] and 31% with A549 [4].

In the case of `COc1ccc([C@@H]2C/C(=N/OCc3cn(-c4ccc(O)cc4)nn3)c3cc(CC=C(C)C)c(OC)cc3O2)cc1`, the inhibition of growth at 50 µM in the assay on HCT-116 [1] was determined as 65%; in the assay on PC-3 [2] it was 64%; with MCF7 [3] it was 63%; in the assay with A549 [4], 52%.

`COc1cc2c(cc1CC=C(C)C)[C@H](O)C[C@@H](c1ccc(O)cc1)O2`: the inhibition of growth at 50 µM with HCT-116 [1] came out at 37%; in the assay on PC-3 [2] it was 13%; in the assay on MCF7 [3] it was 49%; in the assay on A549 [4], 48%.

Take `COc1ccc([C@@H]2C/C(=N/OCc3cn(-c4cc(OC)c(OC)c(OC)c4)nn3)c3cc(CC=C(C)C)c(OC)cc3O2)cc1`: the inhibition of growth at 50 µM came to 29% in the assay with HCT-116 [1], 36% with PC-3 [2], 45% in the assay with MCF7 [3] and 28% in the assay on A549 [4].

Turning to `COc1ccc([C@@H]2C/C(=N/OCc3cn(-c4cccc(CO)c4)nn3)c3cc(CC=C(C)C)c(OC)cc3O2)cc1`, the inhibition of growth at 50 µM in the assay with HCT-116 [1] is 27%; in the assay with PC-3 [2], 34%; in the assay on MCF7 [3], 42%; in the assay on A549 [4] it was 43%.

For the molecule `COc1cc2c(cc1CC=C(C)C)C(=O)C[C@@H](c1ccc(Oc3ccccc3)cc1)O2`, the inhibition of growth at 50 µM in the assay with HCT-116 [1] was determined as 76%; in the assay on PC-3 [2] it was 53%; in the assay on MCF7 [3], 69%; with A549 [4] it was 46%.

`COc1cc2c(cc1CC=C(C)C)C(=O)C[C@@H](c1ccc(Oc3cccc([N+](=O)[O-])c3)cc1)O2`: the inhibition of growth at 50 µM in the assay on HCT-116 [1] came out at 46%; with PC-3 [2], 21%; in the assay on MCF7 [3] it was 53%; in the assay on A549 [4], 37%.

In the case of `COc1cc2c(cc1CC=C(C)C)/C(=N/NC(N)=O)C[C@@H](c1ccc(O)cc1)O2`, the inhibition of growth at 50 µM was determined as 87% in the assay with HCT-116 [1], 67% in the assay with PC-3 [2], 93% in the assay with MCF7 [3] and 77% in the assay on A549 [4]. Moreover, the half-maximal inhibitory concentration (IC50) in the assay with MCF7 [5] came out at 19.5 µM; in the assay with PC-3 [6] it was 27.7 µM; in the assay with A549 [7], 25.3 µM; in the assay on HCT-116 [8], 24.3 µM.

As for `COc1ccc([C@@H]2C/C(=N/OCc3cn(-c4ccc(NC(C)=O)cc4)nn3)c3cc(CC=C(C)C)c(OC)cc3O2)cc1`, the inhibition of growth at 50 µM with HCT-116 [1] came out at 6%; in the assay on PC-3 [2], 2%; in the assay with MCF7 [3], 0%; with A549 [4] it was 19%.

Consider `COc1cc2c(cc1CC=C(C)C)/C(=N/O)C[C@@H](c1ccc(O)cc1)O2`, for which the inhibition of growth at 50 µM with HCT-116 [1] is 99%; with PC-3 [2] it was 81%; with MCF7 [3] it was 93%; with A549 [4] it was 80%. For the same molecule, the IC50 in the assay with MCF7 [5] stood at 23.6 µM; with PC-3 [6], 31.6 µM; with A549 [7], 11.4 µM; with HCT-116 [8] it was 29.7 µM.

On to `COc1ccc([C@@H]2C/C(=N/OCc3cn(-c4ccc(C#N)cc4)nn3)c3cc(CC=C(C)C)c(OC)cc3O2)cc1`, for which the inhibition of growth at 50 µM with HCT-116 [1] was 50%; in the assay with PC-3 [2] it was 50%; in the assay with MCF7 [3] it was 40%; in the assay with A549 [4] it was 42%.

Consider `COc1cc2c(cc1CC=C(C)C)C(=O)C[C@@H](c1ccc(Oc3ccc(Br)cc3)cc1)O2`, for which the inhibition of growth at 50 µM amounted to 76% in the assay with HCT-116 [1], 55% in the assay on PC-3 [2], 68% with MCF7 [3] and 72% in the assay with A549 [4].

Regarding `C#CCO/N=C1/C[C@@H](c2ccc(OC)cc2)Oc2cc(OC)c(CC=C(C)C)cc21`, the inhibition of growth at 50 µM is 65% in the assay on HCT-116 [1], 41% in the assay with PC-3 [2], 61% in the assay on MCF7 [3] and 64% in the assay with A549 [4].

By IC50 is commonly meant the point on the concentration scale where inhibition reaches its midpoint.
